Reference: ChEMBL document CHEMBL1122166, “Beta-adrenergic blocking agents. 22. 1-Phenoxy-3-[[(substituted-amido) alkyl]amino]-2-propanols” (J Med Chem, 1982)

These compounds were tested against T1, Adrenergic receptor beta (Homo sapiens) (UniProt P08588+P07550+P13945) (assay: In vivo beta adrenergic receptor blocking potency was determined by inhibition of tachycardia produced by isoproterenol (0.2 mg/kg iv) in cat preparation). Conditions: Felis catus; in the assay text read “0.2 µg/kg iv” for “0.2 mg/kg iv”; target entry is the homologue from another species.
Assay type: functional, organism-based
In short: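 Test agent infused over 30 min at three to five dose levels. Challenge was a submaximal isoproterenol dose (0.2 μg/kg iv). Mean log values were taken from two or three tests, with standard errors of the means.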

ED50 [mg/kg] | Compound
0.004 | CC(CNC(=O)Cc1ccccc1)NCC(O)COc1ccccc1C#N (stereo unspecified)
0.044 | CNC(=O)NCCNCC(O)COc1ccccc1C#N (stereo unspecified)
0.097 | N#Cc1ccccc1OCC(O)CNCCNC(=O)Nc1ccccc1[N+](=O)[O-] (stereo unspecified)
0.052 | O=C(NCCNCC(O)COc1ccccc1[N+](=O)[O-])Nc1ccccc1 (stereo unspecified)
0.099 | CC(C)NC(=O)NCCNCC(O)COc1ccccc1 (stereo unspecified)
0.011 | CC(C)(C)C(=O)NCCNCC(O)COc1ccccc1[N+](=O)[O-] (stereo unspecified)
0.012 | NC(=O)NCCNCC(O)COc1ccccc1 (stereo unspecified)
0.06 | N#Cc1ccccc1OCC(O)CNCCNC(N)=O (stereo unspecified)
0.304 | CCCCNC(=O)NCCNCC(O)COc1ccccc1C#N (stereo unspecified)
0.015 | CC(=O)NCCNCC(O)COc1ccccc1 (stereo unspecified)

Second part, the compound before the results:

Compound | ED50 [mg/kg]
CCCCCC(=O)NCCNCC(O)COc1ccccc1 (stereo unspecified) | 0.159
CS(=O)(=O)NCCNCC(O)COc1ccccc1 (stereo unspecified) | 0.039
O=C(Cc1ccc(Cl)cc1)NCCNCC(O)COc1ccccc1 (stereo unspecified) | 0.017
CC(CNC(=O)Cc1ccccc1)NCC(O)COc1ccccc1 (stereo unspecified) | 0.003
O=C(NCCNCC(O)COc1ccccc1)c1ccccc1Cl (stereo unspecified) | 0.161
CCCCCCCCC(=O)NCCNCC(O)COc1ccccc1 (stereo unspecified) | 0.84
CC(C)(OC(=O)NCCNCC(O)COc1ccccc1)c1ccc(Cl)cc1 (stereo unspecified) | 0.078
COCC(=O)NCCNCC(O)COc1ccccc1 (stereo unspecified) | 0.016
O=C(COc1ccccc1)NCCNCC(O)COc1ccccc1 (stereo unspecified) | 0.038
CCCCCC(=O)NCC(C)NCC(O)COc1ccccc1 (stereo unspecified) | 0.005
O=C(Cc1ccccc1)NCCNCC(O)COc1ccccc1 (stereo unspecified) | 0.029
CC(CNC(=O)C(C)C)NCC(O)COc1ccccc1 (stereo unspecified) | 0.005
CC(C)(CNC(=O)Cc1ccccc1)NCC(O)COc1ccccc1 (stereo unspecified) | 0.011
CC(C)S(=O)(=O)NCCNCC(O)COc1ccccc1 (stereo unspecified) | 0.008
O=C(NCCNCC(O)COc1ccccc1)c1cc(O)ccc1O (stereo unspecified) | 0.616

Same assay, conditions: Felis catus; target entry is the homologue from another species; in the assay text read “0.2 µg/kg iv” for “0.2 mg/kg iv”

ED50 [mg/kg] | Compound
0.024 | CCNC(=O)NCCNCC(O)COc1ccccc1 (stereo unspecified)
0.024 | C=CCNC(=O)NCCNCC(O)COc1ccccc1 (stereo unspecified)
0.168 | CC(C)NC(=O)NCCNCC(O)COc1ccccc1C#N (stereo unspecified)
0.022 | CCCCNC(=O)NCCNCC(O)COc1ccccc1 (stereo unspecified)
0.037 | O=C(NCCNCC(O)COc1ccccc1Cl)Nc1ccccc1 (stereo unspecified)
0.006 | CC(C)C(=O)NCCNCC(O)COc1ccccc1[N+](=O)[O-] (stereo unspecified)

More lines, now with the values behind:

Compound | ED50 [mg/kg]
O=C(NCCNCC(O)COc1ccccc1)C1CCCCC1 (stereo unspecified) | 0.02
C=CCOc1ccccc1OCC(O)CNCCNC(=O)Nc1ccccc1 (stereo unspecified) | 0.037
CC(CNC(=O)Cc1ccccc1Cl)NCC(O)COc1ccccc1[N+](=O)[O-] (stereo unspecified) | 0.007
C=CCOc1ccccc1OCC(O)CNC(C)CNC(=O)Cc1ccccc1 (stereo unspecified) | 0.019
CC(=O)NCCCCCCNCC(O)COc1ccccc1 (stereo unspecified) | 0.044
CC(C)C(=O)NCC(C)(C)NCC(O)COc1ccccc1 (stereo unspecified) | 0.003
O=C(NCCNCC(O)COc1ccccc1)c1ccc(O)c(O)c1 (stereo unspecified) | 0.014
O=C(NCCNCC(O)COc1ccccc1)C1CC1 (stereo unspecified) | 0.022
CN(C)c1ccccc1C(=O)NCCNCC(O)COc1ccccc1 (stereo unspecified) | 0.465

The compounds below were run against T1, Adrenergic receptor beta (Homo sapiens) (assay: In vivo beta adrenergic receptor blocking potency was determined by inhibition of tachycardia produced by isoproterenol (0.2 µg/kg iv) in cat preparation). Conditions: Felis catus; target entry is the homologue from another species.

ED50 [mg/kg] | Compound
0.282 | O=C(NCCNCC(O)COc1ccccc1)NC1CCCCC1 (stereo unspecified)
0.21 | CC(C)C(=O)NCCCNCC(O)COc1ccccc1 (stereo unspecified)
0.217 | Cc1c(N)cc(S(=O)(=O)NCCNCC(O)COc2ccccc2)cc1[N+](=O)[O-] (stereo unspecified)

Each compound was assayed against T1, Adrenergic receptor beta (Homo sapiens) (assay: In vivo beta adrenergic receptor blocking potency was determined by inhibition of depressor response produced by isoproterenol (0.2 mg/kg iv) in cat preparation). Conditions: Felis catus; in the assay text read “0.2 µg/kg iv” for “0.2 mg/kg iv”; target entry is the homologue from another species.
Assay type: functional, organism-based
In short: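 Test agent infused over 30 min at three to five dose levels against a submaximal isoproterenol challenge (0.2 μg/kg iv). The percent blockade of the isoproterenol vasodepressor response was estimated at the dose level derived from the tachycardia inhibition estimate.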

inhibition [%] | Compound
10 | CC(CNC(=O)Cc1ccccc1)NCC(O)COc1ccccc1C#N (stereo unspecified)
18 | CNC(=O)NCCNCC(O)COc1ccccc1C#N (stereo unspecified)
11 | N#Cc1ccccc1OCC(O)CNCCNC(=O)Nc1ccccc1[N+](=O)[O-] (stereo unspecified)
14 | O=C(NCCNCC(O)COc1ccccc1[N+](=O)[O-])Nc1ccccc1 (stereo unspecified)
5 | C=CCNC(=O)NCCNCC(O)COc1ccccc1 (stereo unspecified)
0 | NC(=O)NCCNCC(O)COc1ccccc1 (stereo unspecified)
0 | CC(C)C(=O)NCCCNCC(O)COc1ccccc1 (stereo unspecified)
8 | CCCCNC(=O)NCCNCC(O)COc1ccccc1 (stereo unspecified)
0 | CCCCNC(=O)NCCNCC(O)COc1ccccc1C#N (stereo unspecified)
7 | CC(=O)NCCNCC(O)COc1ccccc1 (stereo unspecified)
4 | O=C(NCCNCC(O)COc1ccccc1Cl)Nc1ccccc1 (stereo unspecified)

More lines, now with the values behind:

Compound | inhibition [%]
O=C(NCCNCC(O)COc1ccccc1)C1CCCCC1 (stereo unspecified) | 0
CS(=O)(=O)NCCNCC(O)COc1ccccc1 (stereo unspecified) | 0
O=C(NCCNCC(O)COc1ccccc1)c1ccccc1Cl (stereo unspecified) | 0
CC(CNC(=O)Cc1ccccc1Cl)NCC(O)COc1ccccc1[N+](=O)[O-] (stereo unspecified) | 34
CC(C)(OC(=O)NCCNCC(O)COc1ccccc1)c1ccc(Cl)cc1 (stereo unspecified) | 25
COCC(=O)NCCNCC(O)COc1ccccc1 (stereo unspecified) | 0
CCCCCC(=O)NCC(C)NCC(O)COc1ccccc1 (stereo unspecified) | 0
O=C(Cc1ccccc1)NCCNCC(O)COc1ccccc1 (stereo unspecified) | 0
O=C(NCCNCC(O)COc1ccccc1)C1CC1 (stereo unspecified) | 0
Cc1c(N)cc(S(=O)(=O)NCCNCC(O)COc2ccccc2)cc1[N+](=O)[O-] (stereo unspecified) | 34
CN(C)c1ccccc1C(=O)NCCNCC(O)COc1ccccc1 (stereo unspecified) | 0
O=C(NCCNCC(O)COc1ccccc1)c1cc(O)ccc1O (stereo unspecified) | 0

Same assay, conditions: Felis catus; target entry is the homologue from another species; in the assay text read “0.2 µg/kg iv” for “0.2 mg/kg iv”

inhibition [%] | Compound
0 | CCNC(=O)NCCNCC(O)COc1ccccc1 (stereo unspecified)
0 | CC(C)NC(=O)NCCNCC(O)COc1ccccc1 (stereo unspecified)
25 | CC(C)(C)C(=O)NCCNCC(O)COc1ccccc1[N+](=O)[O-] (stereo unspecified)
21 | N#Cc1ccccc1OCC(O)CNCCNC(N)=O (stereo unspecified)
0 | CC(C)NC(=O)NCCNCC(O)COc1ccccc1C#N (stereo unspecified)
5 | CC(C)C(=O)NCCNCC(O)COc1ccccc1[N+](=O)[O-] (stereo unspecified)

The remaining lines, values behind:

Compound | inhibition [%]
CCCCCC(=O)NCCNCC(O)COc1ccccc1 (stereo unspecified) | 0
C=CCOc1ccccc1OCC(O)CNCCNC(=O)Nc1ccccc1 (stereo unspecified) | 24
O=C(NCCNCC(O)COc1ccccc1)NC1CCCCC1 (stereo unspecified) | 6
O=C(Cc1ccc(Cl)cc1)NCCNCC(O)COc1ccccc1 (stereo unspecified) | 8
CC(CNC(=O)Cc1ccccc1)NCC(O)COc1ccccc1 (stereo unspecified) | 0
CCCCCCCCC(=O)NCCNCC(O)COc1ccccc1 (stereo unspecified) | 3
C=CCOc1ccccc1OCC(O)CNC(C)CNC(=O)Cc1ccccc1 (stereo unspecified) | 30
CC(=O)NCCCCCCNCC(O)COc1ccccc1 (stereo unspecified) | 16
CC(C)C(=O)NCC(C)(C)NCC(O)COc1ccccc1 (stereo unspecified) | 0
O=C(COc1ccccc1)NCCNCC(O)COc1ccccc1 (stereo unspecified) | 0
O=C(NCCNCC(O)COc1ccccc1)c1ccc(O)c(O)c1 (stereo unspecified) | 0
CC(CNC(=O)C(C)C)NCC(O)COc1ccccc1 (stereo unspecified) | 37
CC(C)(CNC(=O)Cc1ccccc1)NCC(O)COc1ccccc1 (stereo unspecified) | 0
CC(C)S(=O)(=O)NCCNCC(O)COc1ccccc1 (stereo unspecified) | 9
